# pIC50: −log10 of the molar value. The source made the active and inactive calls. The rule behind the calls is not given here.
# Tests used:
# OVCAR-5 [1] = assay: Cytotoxicity against human OVCAR5 cells assessed as cell growth at 0.001 uM after 48 hrs by sulforhodamine B assay; type: functional; conditions: OVCAR-5, 48 h, read-out: Activity
# [2] = Cytotoxicity against human Hs 578T cells assessed as cell growth at 0.01 uM after 48 hrs by sulforhodamine B assay; type: functional; conditions: read-out: Activity
# K562 [3] = assay: Cytotoxicity against human K562 cells assessed as cell growth at 0.01 uM after 48 hrs by sulforhodamine B assay; type: functional; conditions: K562, 48 h, read-out: Activity
# NCI-H522 [4] = assay: Cytotoxicity against human NCI-H522 cells assessed as cell growth at 100 nM after 48 hrs by sulforhodamine B assay; type: functional; conditions: NCI-H522, 48 h, read-out: Activity
# UO-31 [5] = assay: Cytotoxicity against human UO31 cells assessed as cell growth at 100 nM after 48 hrs by sulforhodamine B assay; type: functional; conditions: UO-31, 48 h, read-out: Activity
# SNB-75 = assay: Cytotoxicity against human SNB75 cells assessed as cell growth at 0.001 uM after 48 hrs by sulforhodamine B assay; type: functional; conditions: SNB-75, 48 h, read-out: Activity
# SK-MEL-2 [6] = assay: Cytotoxicity against human SK-MEL-2 cells assessed as cell growth at 100 nM after 48 hrs by sulforhodamine B assay; type: functional; conditions: SK-MEL-2, 48 h, read-out: Activity
# COLO 205 = assay: Cytotoxicity against human COLO205 cells assessed as cell growth at 1 uM after 48 hrs by sulforhodamine B assay; type: functional; conditions: COLO 205, 48 h, read-out: Activity
# Method in brief: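 Cells grown in RPMI 1640 with 5% FBS and 2 mM L-glutamine, seeded at 5,000–40,000 cells/well by doubling time. Time-zero plates TCA-fixed after 24 h. Five concentrations (10-fold or half-log dilutions from DMSO stock) added; 48 h at 37 °C, 5% CO2. Cold TCA fixation (final 10%, 60 min, 4 °C), 0.4% SRB stain, dye solubilized in 10 mM trizma base, A515.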
# SK-OV-3 = assay: Cytotoxicity against human SKOV3 cells assessed as cell growth at 0.001 uM after 48 hrs by sulforhodamine B assay; type: functional; conditions: SK-OV-3, 48 h, read-out: Activity
# SF-539 [7] = assay: Cytotoxicity against human SF539 cells assessed as cell growth at 1 uM after 48 hrs by sulforhodamine B assay; type: functional; conditions: SF-539, 48 h, read-out: Activity
# M14 [8] = assay: Cytotoxicity against human M14 cells assessed as cell growth at 100 nM after 48 hrs by sulforhodamine B assay; type: functional; conditions: M14, 48 h, read-out: Activity
# NCI-H522 [9] = assay: Cytotoxicity against human NCI-H522 cells assessed as cell growth at 0.01 uM after 48 hrs by sulforhodamine B assay; type: functional; conditions: NCI-H522, 48 h, read-out: Activity
# OVCAR-4 = assay: Cytotoxicity against human OVCAR4 cells assessed as cell growth at 1 uM after 48 hrs by sulforhodamine B assay; type: functional; conditions: OVCAR-4, 48 h, read-out: Activity
# SF-268 = assay: Cytotoxicity against human SF268 cells assessed as cell growth at 0.001 uM after 48 hrs by sulforhodamine B assay; type: functional; conditions: SF-268, 48 h, read-out: Activity
# NCI/ADR-RES = assay: Cytotoxicity against human NCI/ADR-RES cells assessed as cell growth at 0.01 uM after 48 hrs by sulforhodamine B assay; type: functional; conditions: read-out: Activity
# MDA-MB-231 = assay: Growth inhibition of human MDA-MB-231 cells after 48 hrs by sulforhodamine B assay; type: functional, cell-based; conditions: MDA-MB-231, 48 h
# Method in brief: (§1)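 Cells grown in RPMI 1640 with 5% FBS and 2 mM L-glutamine, seeded at 5,000–40,000 cells/well according to doubling time. After 24 h, time-zero plates are TCA-fixed. Five concentrations (10-fold or ½log dilutions, DMSO stocks) are applied for 48 h at 37 °C, 5% CO₂. Cells are TCA-fixed, SRB-stained and read at 515 nm. IC₅₀ is taken from [(Ti−Tz)/(C−Tz)]×100 = 50.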
# EKVX = assay: Cytotoxicity against human EKVX cells assessed as cell growth at 0.001 uM after 48 hrs by sulforhodamine B assay; type: functional; conditions: read-out: Activity
# KM12 = assay: Cytotoxicity against human KM12 cells assessed as cell growth at 100 nM after 48 hrs by sulforhodamine B assay; type: functional; conditions: KM12, 48 h, read-out: Activity
# K562 [10] = assay: Cytotoxicity against human K562 cells assessed as cell growth at 0.001 uM after 48 hrs by sulforhodamine B assay; type: functional; conditions: K562, 48 h, read-out: Activity
# SNB-19 = assay: Cytotoxicity against human SNB19 cells assessed as cell growth at 0.001 uM after 48 hrs by sulforhodamine B assay; type: functional; conditions: SNB-19, 48 h, read-out: Activity
# OVCAR-3 = assay: Cytotoxicity against human OVCAR-3 cells assessed as cell growth at 10 uM after 48 hrs by sulforhodamine B assay; type: functional; conditions: OVCAR-3, 48 h, read-out: Activity
# HCT-116 = assay: Growth inhibition of human HCT116 cells after 48 hrs by sulforhodamine B assay; type: functional, cell-based; conditions: HCT-116, 48 h; method in brief: as §1
# M14 [11] = assay: Cytotoxicity against human M14 cells assessed as cell growth at 0.001 uM after 48 hrs by sulforhodamine B assay; type: functional; conditions: M14, 48 h, read-out: Activity
# SN12C = assay: Growth inhibition of human SN12C cells after 48 hrs by sulforhodamine B assay; type: functional, cell-based; method in brief: as §1
# HT-29 = assay: Growth inhibition of human HT-29 cells after 48 hrs by sulforhodamine B assay; type: functional, cell-based; conditions: HT-29, 48 h; method in brief: as §1
# UO-31 [12] = assay: Cytotoxicity against human UO31 cells assessed as cell growth at 0.01 uM after 48 hrs by sulforhodamine B assay; type: functional; conditions: UO-31, 48 h, read-out: Activity
# OVCAR-8 = assay: Growth inhibition of human OVCAR8 cells after 48 hrs by sulforhodamine B assay; type: functional, cell-based; method in brief: as §1
# HOP-92 = assay: Growth inhibition of human HOP92 cells after 48 hrs by sulforhodamine B assay; type: functional, cell-based; method in brief: as §1
# U-251 = assay: Cytotoxicity against human U251 cells assessed as cell growth at 1 uM after 48 hrs by sulforhodamine B assay; type: functional; conditions: U-251, 48 h, read-out: Activity
# OVCAR-5 [13] = assay: Cytotoxicity against human OVCAR5 cells assessed as cell growth at 10 uM after 48 hrs by sulforhodamine B assay; type: functional; conditions: OVCAR-5, 48 h, read-out: Activity
# SK-MEL-2 [14] = assay: Cytotoxicity against human SK-MEL-2 cells assessed as cell growth at 1 uM after 48 hrs by sulforhodamine B assay; type: functional; conditions: SK-MEL-2, 48 h, read-out: Activity
# Malme-3M = assay: Cytotoxicity against human MALME-3M cells assessed as cell growth at 0.01 uM after 48 hrs by sulforhodamine B assay; type: functional; conditions: read-out: Activity
# SF-539 [15] = assay: Cytotoxicity against human SF539 cells assessed as cell growth at 100 nM after 48 hrs by sulforhodamine B assay; type: functional; conditions: SF-539, 48 h, read-out: Activity
# [16] = read-out: LC50 (the source's name)
smiles,measurement,setting,value
CC(=O)c1ccccc1-c1ccc(-c2ccnc(NC(=O)Nc3cc(N4CCOCC4)cc(C(F)(F)F)c3)n2)cn1,growth at 0.001 µM,OVCAR-5 [1],94%
same,growth at 0.01 µM,[2],101%
same,growth at 0.01 µM,K562 [3],75%
same,growth at 0.1 µM,NCI-H522 [4],101%
same,growth at 0.1 µM,UO-31 [5],80%
same,growth at 0.001 µM,SNB-75,88%
same,growth at 0.1 µM,SK-MEL-2 [6],102%
same,growth at 1 µM,COLO 205,106%
same,growth at 0.001 µM,SK-OV-3,111%
same,growth at 1 µM,SF-539 [7],45%
same,growth at 0.1 µM,M14 [8],77%
same,growth at 0.01 µM,NCI-H522 [9],103%
same,growth at 1 µM,OVCAR-4,48%
same,growth at 0.001 µM,SF-268,103%
same,growth at 0.01 µM,NCI/ADR-RES,98%
same,pIC50,MDA-MB-231,5.51
same,LC50,MDA-MB-231,> 100 µM
same,TGI,MDA-MB-231,> 100 µM
same,growth at 0.001 µM,EKVX,95%
same,growth at 0.1 µM,KM12,89%
same,growth at 0.001 µM,K562 [10],81%
same,growth at 0.001 µM,SNB-19,98%
same,growth at 10 µM,OVCAR-3,51%
same,GI50,HCT-116,> 100 µM
same,pIC50,HCT-116,< 4.00
same,TGI,HCT-116,> 100 µM
same,CC50,HCT-116; [16],> 100 µM
same,growth at 0.001 µM,M14 [11],94%
same,GI50,SN12C,1.27 µM
same,pIC50,SN12C,< 4.00
same,TGI,SN12C,> 100 µM
same,CC50,SN12C; [16],> 100 µM
same,GI50,HT-29,> 100 µM
same,pIC50,HT-29,< 4.00
same,TGI,HT-29,> 100 µM
same,CC50,HT-29; [16],> 100 µM
same,growth at 0.01 µM,UO-31 [12],91%
same,TGI,"OVCAR-8; Homo sapiens, OVCAR-8, 48 h",> 100 µM
same,CC50,"OVCAR-8; Homo sapiens, OVCAR-8, 48 h, read-out: LC50 (the source's name)",> 100 µM
same,IC50,OVCAR-8; ovcar-8,Not Active
same,TGI,HOP-92,inactive
same,GI50,"HOP-92; Homo sapiens, HOP-92, 48 h",4.29 µM
same,pIC50,"HOP-92; Homo sapiens, HOP-92, 48 h, read-out: IC50",5.53
same,CC50,"HOP-92; Homo sapiens, HOP-92, 48 h, read-out: LC50 (the source's name)",> 100 µM
same,growth at 1 µM,U-251,63%
same,growth at 10 µM,OVCAR-5 [13],118%
same,growth at 1 µM,SK-MEL-2 [14],65%
same,growth at 0.01 µM,Malme-3M,103%
same,growth at 0.1 µM,SF-539 [15],88%
